We go through 13 molecules from publication PMC11408085 (Biochemistry, 2024).

In series [1] the target is T1, E91K/K116E variant of IYD (Haliscomenobacter hydrossis, UniProt F4KU78, E91K/K116E). Briefly: Affinity of ligands to E91K/K116E variant of IYD. It counts as binding.
Series [2] concerns the target T2, IYD from Haliscomenobacter hydrossis (Haliscomenobacter hydrossis, UniProt F4KU78).
T2 sequence (F4KU78 1-222): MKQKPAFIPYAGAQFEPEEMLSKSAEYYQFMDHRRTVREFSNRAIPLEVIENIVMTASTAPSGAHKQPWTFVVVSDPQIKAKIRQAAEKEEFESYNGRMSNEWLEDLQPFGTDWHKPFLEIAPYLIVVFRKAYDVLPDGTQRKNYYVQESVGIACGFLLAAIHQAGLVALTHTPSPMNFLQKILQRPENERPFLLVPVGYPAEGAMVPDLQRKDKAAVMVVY
The note with it: IYD with FMNox; ref Kozyryev et al.[26]; cited from earlier work.

Series [3] deals with T1, E91K/K116E variant of IYD. Description: Limited proteolysis of E91K/K116E variant of IYD by trypsin. The note with it: relative to absence of ligands.
The target in series [4] is T2, IYD from Haliscomenobacter hydrossis. The following applies: deiodination; ref Kozyryev et al.[26]; cited from earlier work.
In series [5] the target is T1, E91K/K116E variant of IYD. Briefly: Catalytic dehalogenation by E91K/K116E variant of IYD. It counts as biochemical.
Series [6] deals with T3, trypsin from bovine pancreas (Bos taurus, UniProt P00760).
T3 sequence (P00760 24-246): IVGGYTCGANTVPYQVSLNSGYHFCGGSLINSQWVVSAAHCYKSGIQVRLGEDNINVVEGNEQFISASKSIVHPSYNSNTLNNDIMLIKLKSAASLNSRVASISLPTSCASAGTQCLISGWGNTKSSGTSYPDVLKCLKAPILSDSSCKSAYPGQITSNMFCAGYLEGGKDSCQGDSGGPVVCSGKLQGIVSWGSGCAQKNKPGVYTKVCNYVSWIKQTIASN
Description: Potential inhibition of trypsin by ligands of IYD. The following applies: DL-BAPNA as substrate; for inhibition of trypsin: ligand at concentration saturating IYD. It counts as biochemical. The method, boiled down: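 4-Nitroaniline formation read at 405 nm (ε = 9920 M⁻¹cm⁻¹) every 15 s for 5 min. Rate taken by linear regression over the first 2 min. Repeated independently twice.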

For series [7], the target named is T2, IYD from Haliscomenobacter hydrossis. The following applies: for fold change in t1/2: relative to IYD without ligand (10 min); for protection of IYD against trypsin: fluorinated ligands, saturating concentration; for fold increase in t1/2: O2N ligands, relative to IYD without ligand.
Series [8] shares this target. Description: biochemical. It counts as binding.
Series [9] shares this target. Description: Redox titration of IYD in the presence of substrate analogues. The note with it: for two-electron potential of IYD: in presence of ligand, −200 mV in absence of ligands; for formation of FMNsq during reductive titration: saturating ligand, anaerobic, pH 7.4, 25 °C.
For series [10] the target is unchanged. It counts as biochemical. The following applies: equimolar concentrations of substrate, anaerobic.
For series [11] the target is unchanged. Description: Catalytic deiodination. It counts as biochemical. The following applies: for kcat (s^−1) × 10^−2 / Km: deiodination, 100 mM potassium phosphate pH 7.4, 25 °C.
Substrate in series [12]: O=C(O)[C@@H](O)Cc1ccc(O)c(I)c1
Briefly: Catalytic deiodination. It counts as biochemical, Haliscomenobacter hydrossis. The following applies: other: deiodination, 100 mM potassium phosphate pH 7.4, 25 °C.

Substrate in series [13]: N[C@H](Cc1ccc(O)c(I)c1)C(=O)O
Briefly: Catalytic deiodination. It counts as biochemical, Haliscomenobacter hydrossis. The following applies: other: deiodination, 100 mM potassium phosphate pH 7.4, 25 °C.

Where [14] appears, read: IYD with FMNox, 110 mM potassium phosphate pH 7.4, 25 °C.

Usually Kd stands for the constant that tells how readily two partners part at equilibrium. As usually defined, the Km is the concentration of substrate that gives half-maximal velocity. As a reminder, the kcat is the number of substrate molecules converted per active site and unit of time at saturation. What is called kcat/Km is the second-order rate constant that governs catalysis at low substrate concentration.

Where two headings read alike, the source gives them in different places. Where only a bound is given, the exact number is not on record here.

In series [1], `N[C@@H](Cc1ccc(O)c(I)c1)C(=O)O` [I-Tyr, L-3-iodotyrosine, reference compound] yielded a Kd of 85 ± 14 µM. In series [2], the Kd is 5.7 ± 0.4 µM. In addition, the “protection of variant from trypsin” value in series [3] was “over a twofold protection”. Also, in series [4], the Michaelis constant (Km) was 49 ± 10 µM and the “kcat (s^−1) × 10^−2” value is given as 60 ± 0.5 s^−1 × 10^−2. Moreover, the catalytic dehalogenation entry in series [5] was “No catalytic dehalogenation could be detected”. Further, the inhibition of trypsin entry in [6] is “not due to general inhibition of trypsin”. Further, in series [7], the “fold change in t1/2” value came to 2.2.

`O=C(O)[C@@H](O)Cc1ccc(O)c(I)c1` [I-HPLA, (S)-3-(4-hydroxy-3-iodophenyl)lactic acid] showed a Kd in [8] above 3000 µM.

With `NC(=O)[C@@H](N)Cc1ccc(O)c(F)c1` [F-tyrosinamide], the Kd in series [8] (setting [14]) came out at 77 ± 3 µM. Besides, in series [9], the “two-electron potential of IYD” value is on record as −236 mV and the “formation of FMNsq during reductive titration” value is “not detected”. Moreover, in series [7], the “protection of IYD against trypsin” value is “protected IYD against trypsin”.

In the case of `NC(=O)[C@@H](N)Cc1ccc(O)c([N+](=O)[O-])c1` [O2N-tyrosinamide], the “ability to oxidize reduced IYD (FMNhq)” value in series [10] was “capable of oxidizing FMNhq to regenerate the initial FMNox spectrum”. This molecule yielded a Kd in [8] (setting [14]) of 2.4 ± 0.1 µM. Moreover, the inhibition of trypsin entry in series [6] is “not the consequence of a general inhibition of trypsin”. In series [7], the “fold increase in t1/2” value worked out at 3.0.

As to `O=C(O)CCc1ccc(O)c(I)c1` [I-HPPA, 3-(4-hydroxy-3-iodophenyl)propanoic acid], in series [8], the Kd is above 4000 µM. Moreover, the “decrease in affinity relative to I-Tyr” value in series [8] (IYD with FMNox) is reported as “at least 700 fold”. For the same molecule, the “kcat (s^−1) × 10^−2” value in series [11] is <9.3 × 10^−3^e s^−1 × 10^−2. Moreover, the “kcat as percentage of that for I-Tyr” value in series [11] (set by detection limit of deiodinated product HPPA) is at most 0.015%.

Consider `O=C(O)[C@@H](O)Cc1ccc(O)c([N+](=O)[O-])c1` [O2N-HPLA, (S)-3-(4-hydroxy-3-nitrophenyl)lactic acid], for which the “ability to oxidize reduced IYD (FMNhq)” value in series [10] is given as “capable of oxidizing FMNhq to regenerate the initial FMNox spectrum”. Further, the Kd in series [8] turned out to be 180 ± 4 µM. Moreover, the “inhibition of trypsin catalysis” value in [6] (ligand at twice its Kd value) was “no more than 25%”. Besides, the “fold increase in t1/2” value in [7] was found to be 2.1.

The molecule `NCCc1ccc(O)c(F)c1` [F-tyramine] gave a Kd in series [8] (setting [14]) of 730 ± 140 µM. Also, in series [9], the “two-electron potential of IYD” value is reported as −225 mV and the “formation of FMNsq during reductive titration” value is “not detected”. Also, the inhibition of trypsin result in series [6] is on record as “inhibited trypsin”. In addition, the “protection of IYD against trypsin” value in [7] is on record as “protected IYD against trypsin”.

On to `NC(=O)C(N)Cc1ccc(O)c(I)c1` (stereo not shown) [I-tyrosinamide], for which binding in series [8] (setting [14]) was characterised by a dissociation constant (Kd) of 7 ± 0.2 µM. In addition, in series [11], the “decrease in kcat for dehalogenation relative to I-Tyr” value is recorded as “more than 30 fold”, the “decrease in kcat/Km of dehalogenation relative to I-Tyr” value is on record as “more than 900 fold”, the Michaelis-Menten constant (Km) was 2410 ± 410 µM and the “kcat (s^−1) × 10^−2” value is on record as 1.7 ± 0.2 s^−1 × 10^−2. Also, in series [7], the “fold change in t1/2” value is 2.7.

As for `NCCc1ccc(O)c([N+](=O)[O-])c1` [O2N-tyramine], the “ability to oxidize reduced IYD (FMNhq)” value in series [10] is on record as “capable of oxidizing FMNhq to regenerate the initial FMNox spectrum”. In addition, the “weakening of binding relative to O2N-Tyr” value in series [8] (IYD with FMNox) was 70 fold. This molecule yielded a Kd in [8] (setting [14]) of 280 ± 10 µM. Also, in series [7], the “fold increase in t1/2” value is on record as 2.7.

Molecule `N[C@@H](Cc1ccc(O)c(F)c1)C(=O)O` [F-Tyr, L-3-fluorotyrosine, reference compound] showed a Kd in series [8] of 97 ± 3 µM. The “decrease in affinity relative to I-Tyr” value in series [8] (IYD with FMNox) was “more than 10 fold”. Also, the “formation of FMNsq during reductive titration” value in [9] was “consistent with the neutral form of FMNsq”.

Consider `N[C@H](Cc1ccc(O)c(I)c1)C(=O)O` [D-I-Tyr, D-3-iodotyrosine], for which the values for the Kd in series [1] and in series [8] were 200 ± 30 µM and 270 ± 15 µM, respectively. In addition, the “protection of variant from trypsin” value in series [3] is “over a twofold protection”. The catalytic dehalogenation entry in series [5] is reported as “No catalytic dehalogenation could be detected”. Also, in series [6], the inhibition of trypsin result is on record as “mild inhibitor of trypsin”. In addition, in [7], the “fold change in t1/2” value was determined as 0.62.

On to `NCCc1ccc(O)c(I)c1` [I-tyramine], for which, in series [8] (setting [14]), the Kd turned out to be 99 ± 10 µM. In series [11], the “decrease in kcat for dehalogenation relative to I-Tyr” value is on record as “more than 30 fold”, the “decrease in kcat/Km of dehalogenation relative to I-Tyr” value is given as “more than 900 fold”, the Km came out at 1470 ± 450 µM and the “kcat (s^−1) × 10^−2” value came to 1.8 ± 0.3 s^−1 × 10^−2. Also, the “fold change in t1/2” value in series [7] turned out to be 2.7.

B1: IYD from Haliscomenobacter hydrossis (Haliscomenobacter hydrossis DSM 1100) (protein)
chain: MKQKPAFIPYAGAQFEPEEMLSKSAEYYQFMDHRRTVREFSNRAIPLEVIENIVMTASTAPSGAHKQPWTFVVVSDPQIKAKIRQAAEKEEFESYNGRMSNEWLEDLQPFGTDWHKPFLEIAPYLIVVFRKAYDVLPDGTQRKNYYVQESVGIACGFLLAAIHQAGLVALTHTPSPMNFLQKILQRPENERPFLLVPVGYPAEGAMVPDLQRKDKAAVMVVY
Consider B1, for which, in “Catalytic deiodination [12]”, the Km is 270 ± 30 µM, the kcat is 0.013 ± 0.001 s⁻¹ and the kcat/Km amounted to 47 ± 5 M⁻¹ s⁻¹. Also, in the series “Catalytic deiodination [13]”, the Km was 7900 ± 4000 µM, the kcat stood at 0.027 ± 0.01 s⁻¹ and the kcat/Km was found to be 3.4 ± 1 M⁻¹ s⁻¹.
